Test results reported in ChEMBL document CHEMBL1145281, “Potent bombesin-like peptides for GRP-receptor targeting of tumors with 99mTc: a preclinical study” (J Med Chem, 2005).

What was measured:
[1] = target: T1, Bombesin receptor subtype-3 (Homo sapiens, UniProt P32247); test: Inhibition of bombesin subtype 3 receptor expressed in human lung carcinoids
T1 sequence (P32247 whole entry): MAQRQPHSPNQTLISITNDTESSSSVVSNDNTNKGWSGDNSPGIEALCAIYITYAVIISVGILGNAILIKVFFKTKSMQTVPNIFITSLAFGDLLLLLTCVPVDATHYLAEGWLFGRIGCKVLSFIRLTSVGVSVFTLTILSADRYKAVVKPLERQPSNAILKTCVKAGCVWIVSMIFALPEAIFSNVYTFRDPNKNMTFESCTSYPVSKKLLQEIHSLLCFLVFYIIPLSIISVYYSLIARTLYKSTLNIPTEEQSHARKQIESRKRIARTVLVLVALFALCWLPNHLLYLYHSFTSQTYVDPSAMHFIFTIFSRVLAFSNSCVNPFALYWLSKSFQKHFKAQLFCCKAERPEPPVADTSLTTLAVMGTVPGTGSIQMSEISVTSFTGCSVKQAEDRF

[2] = target: T2, Gastrin-releasing peptide receptor (Homo sapiens, UniProt P30550); test: Inhibition of gastrin releasing peptide receptor expressed in human prostate cancer cells; format: cell-based, Cancer cell lines
[3] = target: T2, Gastrin-releasing peptide receptor; test: Displacement of [125 I-Tyr4]BB from human gastrin releasing peptide receptor expressed in PC-3 cell membranes
[4] = tested on: PC-3; test: Equilibrium constant of compound for binding to the active sites in human PC-3 cell membranes; format: functional
In short: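 Saturation binding of 99mTc/99gTc-labelled peptides in PC-3 membrane homogenates (50 μg protein), 0.06–12 nM total peptide, two triplicate sets for total and nonspecific binding. HEPES pH 7.6 buffer with 1% BSA, 5.5 mM MgCl2, 35 μM bacitracin. 1 h at 37 °C. Nonspecific binding defined with [Tyr4]BB. Kd from Scatchard analysis.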

T2 sequence (P30550 whole entry): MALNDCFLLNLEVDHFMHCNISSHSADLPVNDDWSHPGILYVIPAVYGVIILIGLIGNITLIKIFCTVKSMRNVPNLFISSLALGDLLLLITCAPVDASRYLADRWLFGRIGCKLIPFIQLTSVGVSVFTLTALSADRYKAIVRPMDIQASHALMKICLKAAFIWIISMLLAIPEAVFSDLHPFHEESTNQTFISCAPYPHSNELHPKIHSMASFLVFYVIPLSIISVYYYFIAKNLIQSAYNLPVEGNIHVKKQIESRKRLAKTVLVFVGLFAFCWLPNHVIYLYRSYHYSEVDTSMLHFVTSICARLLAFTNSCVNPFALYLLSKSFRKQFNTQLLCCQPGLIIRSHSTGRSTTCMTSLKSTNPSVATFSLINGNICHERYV

Row | IC50 [2] | IC50 [3] | SMILES | IC50 [1] | Kd [4]
1 | 1300 pM | 600 pM | CCCC[C@H](NC(=O)[C@H](CC(C)C)NC(=O)[C@H](Cc1c[nH]cn1)NC(=O)CNC(=O)[C@@H](NC(=O)[C@H](C)NC(=O)[C@H](Cc1c[nH]c2ccccc12)NC(=O)[C@H](CCC(N)=O)NC(=O)COCC(=O)Nc1ccc(CC(CNCCN)CNCCN)cc1)C(C)C)C(N)=O | > 100000 pM | 140 pM
2 | 1940 pM | 150 pM | CCCC[C@H](NC(=O)[C@H](CC(C)C)NC(=O)[C@H](Cc1c[nH]cn1)NC(=O)CNC(=O)[C@@H](NC(=O)[C@H](C)NC(=O)[C@H](Cc1c[nH]c2ccccc12)NC(=O)[C@H](CCC(N)=O)NC(=O)[C@H](CC(N)=O)NC(=O)CNC(=O)[C@H](Cc1ccc(O)cc1)NC(=O)[C@H](CCCN=C(N)N)NC(=O)[C@H](CCC(N)=O)NC(=O)[C@@H]1CCCN1C(=O)C(CNCCN)CNCCN)C(C)C)C(N)=O | > 100000 pM | –
3 | 650 pM | 80 pM | CSCC[C@H](NC(=O)[C@H](CC(C)C)NC(=O)[C@H](Cc1c[nH]cn1)NC(=O)CNC(=O)[C@@H](NC(=O)[C@H](C)NC(=O)[C@H](Cc1c[nH]c2ccccc12)NC(=O)[C@H](CCC(N)=O)NC(=O)COCC(=O)Nc1ccc(CC(CNCCN)CNCCN)cc1)C(C)C)C(N)=O | 37000 pM | 70 pM
